According to ChEMBL document CHEMBL3875172, “Evaluation of the anti-malarial activity and cytotoxicity of 2,4-diamino-pyrimidine-based kinase inhibitors” (Eur J Med Chem, 2016):

What was measured:
[1] = Cytotoxicity against African green monkey Vero cells at 10 uM after 4 days by fluorescence assay; type: toxicity, cell-based; conditions: chlorocebus sabaeus, 96 h
Outline: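 GFP-expressing Vero cells (stably transfected with pEGFP-N1), maintained in MEM with 10% heat-inactivated FBS, L-glutamine, pyruvate and geneticin. Seeded at 3.3 × 10^4 cells/ml onto compound at […] (so in the source), then incubated 4 days at 37 °C, 5% CO2. Read by bottom fluorescence (ex 530/em 590 nm) as percent cytotoxicity. Ellipticine positive control; 0.5% DMSO negative control.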

Plasmodium falciparum [2] = assay: Antimalarial activity against multidrug-resistant Plasmodium falciparum K1 infected human erythrocytes assessed as reduction in parasite viability after 24 hrs by [3H]-hypoxanthine incorporation assay; type: functional
Outline: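 K1 parasites cultured in RPMI-1640 with 25 mM HEPES, 25 mM NaHCO3, 10% […] human serum and erythrocytes at 37 C, 3% CO2. Early ring-stage culture (1% parasitemia, 1.5% Hct) was exposed to compounds in duplicate for 24 h, then [3H]hypoxanthine was added for a further 18-20 h. Incorporation was scintillation-counted, and IC50 (50% growth reduction) was taken from fitted curves. The vehicle was 0.5% DMSO.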

[3] = molecular target: Epidermal growth factor receptor (Homo sapiens, UniProt P00533); assay: Inhibition of human EGFR using poly (Glu:Tyr) as substrate measured for 1.5 hrs by oregon green 488 dye-based fluorescence assay
[4] = molecular target: T1, Tyrosine-protein kinase JAK3 (Homo sapiens, UniProt P52333); assay: Inhibition of human JAK3 using poly (Glu:Tyr) as substrate
T1 sequence (P52333 whole entry): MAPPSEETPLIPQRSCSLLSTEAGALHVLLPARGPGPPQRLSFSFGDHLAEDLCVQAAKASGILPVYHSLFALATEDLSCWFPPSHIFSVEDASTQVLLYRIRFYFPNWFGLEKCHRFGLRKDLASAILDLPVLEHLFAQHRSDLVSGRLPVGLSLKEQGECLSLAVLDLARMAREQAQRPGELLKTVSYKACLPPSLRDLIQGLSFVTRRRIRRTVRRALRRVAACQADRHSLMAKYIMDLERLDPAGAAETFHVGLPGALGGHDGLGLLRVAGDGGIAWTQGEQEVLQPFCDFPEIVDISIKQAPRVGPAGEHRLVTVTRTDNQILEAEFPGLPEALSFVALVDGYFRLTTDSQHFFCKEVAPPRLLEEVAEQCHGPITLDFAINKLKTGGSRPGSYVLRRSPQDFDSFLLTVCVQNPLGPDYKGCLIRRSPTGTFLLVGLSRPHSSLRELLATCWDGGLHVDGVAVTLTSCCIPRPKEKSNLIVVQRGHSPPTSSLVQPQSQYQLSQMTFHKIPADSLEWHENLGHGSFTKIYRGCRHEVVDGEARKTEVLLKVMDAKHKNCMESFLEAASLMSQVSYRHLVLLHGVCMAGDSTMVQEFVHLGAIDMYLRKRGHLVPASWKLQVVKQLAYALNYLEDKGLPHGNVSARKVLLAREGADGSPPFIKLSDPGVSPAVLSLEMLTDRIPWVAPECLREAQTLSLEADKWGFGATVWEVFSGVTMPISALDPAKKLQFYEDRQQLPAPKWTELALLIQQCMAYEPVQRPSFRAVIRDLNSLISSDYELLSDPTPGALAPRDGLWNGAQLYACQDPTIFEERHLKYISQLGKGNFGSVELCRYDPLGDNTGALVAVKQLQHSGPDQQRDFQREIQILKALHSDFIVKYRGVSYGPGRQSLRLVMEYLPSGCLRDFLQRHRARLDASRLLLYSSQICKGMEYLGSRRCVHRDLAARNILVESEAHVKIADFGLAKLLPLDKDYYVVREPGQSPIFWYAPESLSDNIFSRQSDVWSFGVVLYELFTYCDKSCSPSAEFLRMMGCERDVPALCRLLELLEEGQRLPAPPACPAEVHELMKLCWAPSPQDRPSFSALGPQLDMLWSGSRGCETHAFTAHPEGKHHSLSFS
Outline: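 Antibody Beacon tyrosine kinase fluorescence assay, run as for EGFR. Reaction held 3 ng JAK3 enzyme, 0.1 mg/ml poly(Glu:Tyr) and 0.1 mg/ml ATP.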

[5] = Cytotoxicity against African green monkey Vero cells after 72 hrs by MTT assay; type: toxicity, cell-based, Chlorocebus sabaeus
Outline: (§1)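 Dose-response MTT assay in cells grown in DMEM with 10% FBS, penicillin and streptomycin at 37 °C, 5% CO2. Cells were precultured 16–18 h, then exposed to compound for 72 h. MTT was added for 3 h, formazan dissolved in DMSO, and absorbance read at 570 nm. Gefitinib positive control; 0.5% DMSO negative control.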

[6] = molecular target: Tyrosine-protein kinase JAK2 (Homo sapiens, UniProt O60674); assay: Inhibition of human JAK2 using poly (Glu:Tyr) as substrate
Outline: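 Antibody Beacon tyrosine kinase fluorescence assay, run as for EGFR. Reaction held 10 ng JAK2 enzyme, 0.1 mg/ml poly(Glu:Tyr) and 0.1 mg/ml ATP.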

[7] = Cytotoxicity against human A549 cells after 72 hrs by MTT assay; type: toxicity, cell-based; outline: as §1
[8] = Cytotoxicity against human HepG2 cells at 10uM; type: toxicity, cell-based; conditions: hepg2, 10 µM
Plasmodium falciparum [9] = assay: Antimalarial activity against Plasmodium falciparum 3D7 by high throughput screening assay; type: functional

Epidermal growth factor receptor, sequence (P00533 whole entry): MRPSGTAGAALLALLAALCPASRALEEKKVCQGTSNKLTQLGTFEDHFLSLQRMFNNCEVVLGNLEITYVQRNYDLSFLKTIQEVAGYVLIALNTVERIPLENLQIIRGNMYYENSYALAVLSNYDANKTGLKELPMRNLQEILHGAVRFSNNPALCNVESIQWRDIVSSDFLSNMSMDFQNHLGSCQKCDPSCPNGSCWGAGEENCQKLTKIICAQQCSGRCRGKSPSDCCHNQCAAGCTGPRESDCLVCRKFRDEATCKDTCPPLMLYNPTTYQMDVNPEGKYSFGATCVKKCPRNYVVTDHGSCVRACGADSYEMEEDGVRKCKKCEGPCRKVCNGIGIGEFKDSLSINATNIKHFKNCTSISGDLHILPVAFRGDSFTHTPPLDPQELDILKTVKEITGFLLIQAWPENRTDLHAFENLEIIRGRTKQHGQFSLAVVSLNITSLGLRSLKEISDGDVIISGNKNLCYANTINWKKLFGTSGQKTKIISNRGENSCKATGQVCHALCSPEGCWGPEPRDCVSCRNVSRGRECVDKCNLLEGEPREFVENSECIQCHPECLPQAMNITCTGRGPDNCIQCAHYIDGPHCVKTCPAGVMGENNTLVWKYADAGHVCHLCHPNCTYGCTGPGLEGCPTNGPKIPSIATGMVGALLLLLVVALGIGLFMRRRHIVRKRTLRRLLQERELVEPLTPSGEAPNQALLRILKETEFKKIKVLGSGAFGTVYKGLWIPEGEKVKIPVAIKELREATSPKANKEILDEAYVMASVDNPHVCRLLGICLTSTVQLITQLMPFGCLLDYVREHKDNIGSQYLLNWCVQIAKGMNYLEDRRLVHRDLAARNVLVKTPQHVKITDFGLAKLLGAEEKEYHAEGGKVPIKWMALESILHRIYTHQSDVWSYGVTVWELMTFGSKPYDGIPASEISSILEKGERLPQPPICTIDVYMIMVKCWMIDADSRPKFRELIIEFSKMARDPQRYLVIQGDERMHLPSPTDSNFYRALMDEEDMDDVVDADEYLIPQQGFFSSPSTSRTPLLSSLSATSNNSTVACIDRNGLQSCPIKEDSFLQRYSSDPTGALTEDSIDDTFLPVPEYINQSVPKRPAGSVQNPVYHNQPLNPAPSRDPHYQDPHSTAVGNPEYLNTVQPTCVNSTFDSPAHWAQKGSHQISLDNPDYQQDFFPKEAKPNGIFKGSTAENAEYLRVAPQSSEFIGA
Tyrosine-protein kinase JAK2, sequence (O60674 whole entry): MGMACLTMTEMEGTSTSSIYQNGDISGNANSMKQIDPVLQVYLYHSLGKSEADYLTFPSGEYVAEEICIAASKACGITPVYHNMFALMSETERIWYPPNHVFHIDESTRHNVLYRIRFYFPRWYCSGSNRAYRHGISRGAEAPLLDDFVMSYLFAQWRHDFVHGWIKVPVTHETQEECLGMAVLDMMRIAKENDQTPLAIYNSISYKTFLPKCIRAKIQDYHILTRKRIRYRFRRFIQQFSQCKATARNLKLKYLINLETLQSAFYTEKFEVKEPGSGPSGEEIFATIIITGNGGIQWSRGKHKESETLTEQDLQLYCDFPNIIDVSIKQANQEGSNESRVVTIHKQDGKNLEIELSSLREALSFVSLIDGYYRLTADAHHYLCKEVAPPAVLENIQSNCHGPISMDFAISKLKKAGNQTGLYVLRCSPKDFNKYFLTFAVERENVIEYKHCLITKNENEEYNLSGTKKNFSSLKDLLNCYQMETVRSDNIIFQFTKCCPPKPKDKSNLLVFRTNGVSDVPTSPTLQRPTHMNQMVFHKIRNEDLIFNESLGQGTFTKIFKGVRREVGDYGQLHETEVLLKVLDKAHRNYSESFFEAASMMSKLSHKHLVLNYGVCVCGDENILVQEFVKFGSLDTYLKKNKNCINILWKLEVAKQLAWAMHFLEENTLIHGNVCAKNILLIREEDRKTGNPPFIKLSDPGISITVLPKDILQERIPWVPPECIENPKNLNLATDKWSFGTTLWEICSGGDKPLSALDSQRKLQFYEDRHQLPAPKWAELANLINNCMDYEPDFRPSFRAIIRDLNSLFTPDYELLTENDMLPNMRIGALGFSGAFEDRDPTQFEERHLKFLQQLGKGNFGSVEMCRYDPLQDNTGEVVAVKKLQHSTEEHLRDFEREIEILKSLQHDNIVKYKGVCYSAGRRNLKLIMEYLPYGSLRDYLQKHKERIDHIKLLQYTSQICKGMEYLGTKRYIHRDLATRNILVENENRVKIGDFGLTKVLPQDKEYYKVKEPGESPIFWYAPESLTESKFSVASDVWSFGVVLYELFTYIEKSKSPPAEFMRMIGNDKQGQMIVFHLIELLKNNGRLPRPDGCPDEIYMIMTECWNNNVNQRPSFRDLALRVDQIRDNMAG

| Structure (SMILES) | Activity [1] | IC50 (Plasmodium falciparum [2]) | further results |
| --- | --- | --- | --- |
| Cc1cc(Nc2nc(Nc3cccc(S(N)(=O)=O)c3)ncc2C#N)ccc1N1CCN(C)CC1 | 33% | – | – |
| Cc1cccc(Nc2ccnc(Nc3ccc(N4CCOCC4)cc3)n2)c1 | 74% | – | – |
| NC(=O)c1ccccc1Nc1ccnc(Nc2ccc(N3CCOCC3)cc2)n1 | 68% | 4.39 µM | – |
| CN1CCN(c2ccc(Nc3nccc(Nc4cccc(S(N)(=O)=O)c4)n3)cc2)CC1 | 80% | 7.25 µM | – |
| Cc1cccc(Nc2ccnc(Nc3ccc(N4CCN(C)CC4)cc3)n2)c1 | 94% | 0.431 µM | IC50 [3]: 11 µM; IC50 [4]: 2.1 µM; EC50 at 72 h [5]: 1 µM; IC50 [6]: 0.14 µM; EC50 at 72 h [7]: 7.1 µM |
| Cc1cc(Nc2nccc(Nc3ccccc3C(N)=O)n2)ccc1N1CCN(C)CC1 | 92% | 1.06 µM | – |
| CN1CCN(c2ccc(Nc3nccc(Nc4ccccc4C(N)=O)n3)cc2)CC1 | 91% | 1.5 µM | – |
| Cc1cc(Nc2nccc(Nc3cccc(S(N)(=O)=O)c3)n2)ccc1N1CCN(C)CC1 | 66% | 3.86 µM | IC50 [3]: > 150 µM; IC50 [4]: 4.1 µM; EC50 at 72 h [5]: > 100 µM; IC50 [6]: 0.126 µM; EC50 at 72 h [7]: 4.2 µM |
| Cc1cccc(Nc2ccnc(Nc3cccc(C)c3)n2)c1 | 94% | – | – |
| c1cc(Nc2ccc(N3CCOCC3)cc2)nc(Nc2ccc(N3CCOCC3)cc2)n1 | 25% | – | – |
| NS(=O)(=O)c1cccc(Nc2ccnc(Nc3ccc(N4CCOCC4)cc3)n2)c1 | 35% | 8.97 µM | IC50 [3]: > 100 µM; IC50 [4]: 7.1 µM; EC50 at 72 h [5]: 37 µM; IC50 [6]: 0.129 µM; EC50 at 72 h [7]: 9.4 µM |
| Cc1cc(Nc2ncc(C#N)c(Nc3cccc(S(C)(=O)=O)c3)n2)ccc1N1CCN(C)CC1 | 92% | 4.72 µM | – |
| Cc1cccc(Nc2ncc(C#N)c(Nc3cccc(C)c3)n2)c1 | 40% | – | – |
| Cc1cccc(Nc2ccnc(Nc3ccc(N4CCN(C)CC4)c(C)c3)n2)c1 | 94% | 0.647 µM | IC50 [3]: > 150 µM; IC50 [4]: 1.8 µM; EC50 at 72 h [5]: 2 µM; IC50 [6]: 0.05 µM; EC50 at 72 h [7]: 3.5 µM |
| Cc1cc(Nc2ncc(C#N)c(Nc3cccc(S(N)(=O)=O)c3)n2)ccc1N1CCN(C)CC1 | 94% | 5.56 µM | – |
| CNC(=O)c1cnc(Nc2ccc(N3CCOCC3)cc2)nc1Nc1cccc(OC(C)C)c1 | – | – | Activity [8]: 19%; IC50 (Plasmodium falciparum [9]): 0.759 µM |
| Cc1cccc(Nc2ncc(C(N)=O)c(Nc3cccc(C)c3)n2)c1 | 96% | – | – |
| Cc1cc(Nc2ncc(C#N)c(Nc3cccc(S(=O)(=O)NC(C)(C)C)c3)n2)ccc1N1CCN(C)CC1 | 31% | 4.56 µM | IC50 [3]: > 150 µM; IC50 [4]: > 100 µM; EC50 at 72 h [5]: 45.4 µM; IC50 [6]: > 100 µM; EC50 at 72 h [7]: > 100 µM |
| COc1cnc(Nc2ccc(N3CCN(C)CC3)c(C)c2)nc1Nc1cccc(S(N)(=O)=O)c1 | 88% | 5.26 µM | – |
| CN1CCN(c2ccc(Nc3ncc(C#N)c(Nc4ccccc4C(N)=O)n3)cc2)CC1 | – | – | Activity [8]: 43%; IC50 (Plasmodium falciparum [9]): 0.04 µM |
| CNC(=O)c1cnc(Nc2ccc(N3CCN(C)CC3)cc2)nc1Nc1cccc([N+](=O)[O-])c1 | – | – | Activity [8]: 16%; IC50 (Plasmodium falciparum [9]): 0.138 µM |
| Cc1cc(Nc2ncc(C#N)c(Nc3ccccc3C(N)=O)n2)ccc1N1CCN(C)CC1 | 94% | 3.93 µM | Activity [8]: 99%; IC50 (Plasmodium falciparum [9]): 0.009 µM |
| O[C@@H](c1cc(C(F)(F)F)nc2c(C(F)(F)F)cccc12)[C@H]1CCCCN1 [(S,R)-MEFLOQUINE] | – | 0.07 µM | – |
| C[C@H]1[C@@H](O)O[C@@H]2O[C@@]3(C)CC[C@H]4[C@H](C)CC[C@@H]1[C@@]24OO3 [ARTENIMOL] | – | 0.00254 µM | – |
| CCN(CC)CCCC(C)Nc1ccnc2cc(Cl)ccc12 (stereo not drawn) [CHLOROQUINE] | 45% | – | – |
